Activity calls are given as the source filed them. The rule behind the calls is not given here.
How the values were obtained:
[1] = Toxicity in Wistar kyoto rat assessed as swollen renal cells at 10 mg/kg, ip administered for 14 days by H and E staining based assay; assay type: organism-based; conditions: in vivo, 336 h
Method in brief: (§1)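 WKY rats were dosed intraperitoneally at 10 mg/kg daily for 14 days, using the 10% 1,3-propanediol vehicle, with a vehicle control group. Liver and kidney were collected and fixed immediately in 4% glutaraldehyde. Sections were stained with haematoxylin and eosin and scored for structural change under light microscopy.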

[2] = Toxicity in Wistar kyoto rat assessed as congestion in renal tissue at 10 mg/kg, ip administered for 14 days by H and E staining based assay; assay type: organism-based; conditions: in vivo, 336 h
Method in brief: (§2)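 WKY rats were given 10 mg·kg⁻¹ intraperitoneally daily for 14 days, with vehicle-treated controls. Liver and kidney were collected and fixed in 4% glutaraldehyde. Tissue was examined after HE staining by light microscopy and by transmission electron microscopy at 6000, 10000 and 20000-fold.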

[3] = tested on: Rattus norvegicus; test: Antihypertensive activity in spontaneously hypertensive Wistar kyoto rat assessed as reduction in diastolic arterial pressure at 20 mg/kg, ip administered for 6 hrs and measured every 30 mins post treatment by tail-cuff method; assay type: functional
Method in brief: (§3)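 Male SHRs (8 weeks, 300 ± 25 g; 6 per group), given compound intraperitoneally once daily at 8 am in 0.5% (w/v) sodium carboxymethyl cellulose/DMSO 3/1 (v/v), 2 mL·kg⁻¹. Vehicle-treated SHR and WKY controls. SBP, DBP and heart rate were measured by tail-cuff on awake, restrained rats before dosing, then every 30 min for 6 h. Values are mean ± SD of four independent experiments.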

[4] = tested on: Rattus norvegicus; test: Antihypertensive activity in spontaneously hypertensive Wistar kyoto rat assessed as reduction in diastolic arterial pressure at 40 mg/kg, ip administered for 6 hrs and measured every 30 mins post treatment by tail-cuff method; assay type: functional; method in brief: as §3
[5] = tested on: Rattus norvegicus; test: Antihypertensive activity in spontaneously hypertensive Wistar kyoto rat assessed as reduction in systolic arterial pressure at 10 mg/kg, ip administered for 6 hrs and measured every 30 mins post treatment by tail-cuff method; assay type: functional; method in brief: as §3
[6] = Toxicity in Wistar kyoto rat assessed as visible gaps in hepatocytes at 10 mg/kg, ip administered for 14 days by H and E staining based assay; assay type: organism-based; conditions: in vivo, 336 h; method in brief: as §1
[7] = tested on: Rattus norvegicus; test: Antihypertensive activity in spontaneously hypertensive Wistar kyoto rat assessed as reduction in diastolic arterial pressure at 10 mg/kg, ip administered for 6 hrs and measured every 30 mins post treatment by tail-cuff method; assay type: functional; method in brief: as §3
[8] = tested on: Rattus norvegicus; test: Antihypertensive activity in spontaneously hypertensive Wistar kyoto rat assessed as reduction in systolic arterial pressure at 20 mg/kg, ip administered for 6 hrs and measured every 30 mins post treatment by tail-cuff method; assay type: functional; method in brief: as §3
[9] = Toxicity in Wistar kyoto rat assessed as central venous in liver at 10 mg/kg, ip administered for 14 days by H and E staining based assay; assay type: organism-based; conditions: in vivo, 336 h; method in brief: as §2
[10] = Toxicity in Wistar kyoto rat assessed as intact hepatic lobule structure at 10 mg/kg, ip administered for 14 days by H and E staining based assay; assay type: organism-based; conditions: in vivo, 336 h; method in brief: as §1
[11] = tested on: Rattus norvegicus; test: Antihypertensive activity in spontaneously hypertensive Wistar kyoto rat assessed as reduction in systolic arterial pressure at 40 mg/kg, ip administered for 6 hrs and measured every 30 mins post treatment by tail-cuff method; assay type: functional; method in brief: as §3
[12] = Toxicity in Wistar kyoto rat assessed as light staining in cytoplasm of liver tissue at 10 mg/kg, ip administered for 14 days by H and E staining based assay; assay type: organism-based; conditions: in vivo, 336 h; method in brief: as §1
[13] = Toxicity in Wistar kyoto rat assessed as hepatic sinus congestion at 10 mg/kg, ip administered for 14 days by H and E staining based assay; assay type: organism-based; conditions: in vivo, 336 h; method in brief: as §2
[14] = Toxicity in Wistar kyoto rat assessed as a large amount of exudation in glomerulus at 10 mg/kg, ip administered for 14 days by TEM assay; assay type: organism-based; conditions: in vivo, 336 h; method in brief: as §2
[15] = Toxicity in Wistar kyoto rat assessed as increase in lipid droplets in cytoplasm in liver tissue at 10 mg/kg, ip administered for 14 days by TEM assay; assay type: organism-based; conditions: in vivo, 336 h
Method in brief: (§4)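 After 14 days of daily intraperitoneal dosing at 10 mg/kg in WKY rats, with vehicle controls, liver and kidney were fixed in 4% glutaraldehyde. Ultrastructure was examined by transmission electron microscopy at 6000-, 10000- and 20000-fold magnification.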

[16] = Toxicity in Wistar kyoto rat assessed as visible gaps in kidney tissue at 10 mg/kg, ip administered for 14 days by H and E staining based assay; assay type: organism-based; conditions: in vivo, 336 h; method in brief: as §1
[17] = Cardiotoxicity in SHR rat assessed as thin myocardial fiber formation at 10 mg/kg, ip administered for 14 days by H and E staining based microscopic assay; assay type: toxicity, organism-based; conditions: in vivo, 336 h
Method in brief: (§5)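 SHRs were given 10 mg·kg⁻¹ intraperitoneally per day for 14 consecutive days, with an ibuprofen comparator and a normal control. Myocardial tissue was then removed. Sections were HE-stained for light microscopy and also examined by transmission electron microscopy at 6000, 10000 and 20000-fold.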

[18] = Cardiotoxicity in SHR rat assessed as neatly arranged myocardial fibers at 10 mg/kg, ip administered for 14 days by H and E staining based microscopic assay; assay type: toxicity, organism-based; conditions: in vivo, 336 h; method in brief: as §5
[19] = Toxicity in Wistar kyoto rat assessed as increase in heterochromatin in liver tissue at 10 mg/kg, ip administered for 14 days by TEM assay; assay type: organism-based; conditions: in vivo, 336 h; method in brief: as §4
[20] = Toxicity in Wistar kyoto rat assessed as swollen gastric cell at 10 mg/kg, ip administered for 14 days by H and E staining based optical microscopic method; assay type: organism-based; conditions: in vivo, 336 h
Method in brief: (§6)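 WKY rats, 3 per group, were dosed for 14 days, with the compound at 10 mg/kg per dose and the ibuprofen comparator at 6.1 mg/kg. Rats were anaesthetised with ether and killed by cervical dislocation. Stomach and intestine were sectioned at 5-10 µm, stained with haematoxylin and eosin, and examined by optical microscopy.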

[21] = tested on: Rattus norvegicus; test: Antihypertensive activity in ip dosed spontaneously hypertensive Wistar kyoto rat assessed as reduction in diastolic arterial pressure administered for 6 hrs and measured every 30 mins post treatment by tail-cuff method; assay type: functional, organism-based; method in brief: as §3
[22] = Toxicity in Wistar kyoto rat assessed as chromatin edge collection in liver tissue at 10 mg/kg, ip administered for 14 days by TEM assay; assay type: organism-based; conditions: in vivo, 336 h; method in brief: as §2
[23] = Toxicity in Wistar kyoto rat assessed as reduction in intestinal mucosal congestion symptoms at 10 mg/kg, ip administered for 14 days by H and E staining based optical microscopic method; assay type: organism-based; conditions: in vivo, 336 h; method in brief: as §6
[24] = tested on: Rattus norvegicus; test: Antihypertensive activity in ip dosed spontaneously hypertensive Wistar kyoto rat assessed as reduction in systolic arterial pressure administered for 6 hrs and measured every 30 mins post treatment by tail-cuff method; assay type: functional, organism-based; method in brief: as §3
[25] = tested on: Rattus norvegicus; test: Cardioprotective activity in SHR rat assessed as change in muscle fiber mitochondria at 10 mg/kg, ip administered for 14 days by TEM analysis; assay type: functional, organism-based; method in brief: as §5
[26] = tested on: H9c2; test: Cytoprotective activity against H2O2-induced toxicity in rat H9c2 cells assessed as reduction in cell de-fromation at 10 to 80 uM pretreated with compound followed by H2O2 addition and measured after 1 to 8 hrs by giemsa staining based microscopic method; assay type: functional
Method in brief: (§7)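 H9c2 cells were injured with H₂O₂ (400 µM) for 1, 4 or 8 h to give light, medium and heavy damage, in the presence of compound at 10–80 µM. Acetaminophen or ibuprofen served as controls. Viability was measured as mean ± SD of three experiments. SOD and MDA contents were measured as mean ± SD of four experiments. Morphology was assessed by Giemsa staining under light microscopy.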

[27] = tested on: H9c2; test: Cytoprotective activity against H2O2-induced toxicity in rat H9c2 cells assessed as increase in cell repair at 10 to 80 uM pretreated with compound followed by H2O2 addition and measured after 1 to 8 hrs by giemsa staining based microscopic method; assay type: functional; method in brief: as §7

## CC(C)Cc1ccc(C(C)C(=O)Oc2ccc(-c3cc(=S)ss3)cc2)cc1 (stereo unspecified)
[1]
  Activity: Toxic
[2]
  Activity: Toxic
[3]
  Activity: 115.1 mmHg
[4]
  Activity: 112.4 mmHg
[5]
  Systolic arterial pressure: 142.9 mmHg
[6]
  Activity: Toxic
[7]
  Diastolic arterial pressure: 116.3 mmHg
[8]
  Activity: 136.7 mmHg
[9]
  Activity: Toxic
[10]
  Activity: Non-Toxic
[11]
  Activity: 135.1 mmHg
[12]
  Activity: Toxic
[13]
  Activity: Toxic

## CC(C)Cc1ccc(C(C)C(=O)Oc2ccc(C(N)=S)cc2)cc1 (stereo unspecified)
[14]
  Activity: Toxic
[15]
  Activity: Toxic
[16]
  Activity: Toxic
[17]
  Activity: Active
[18]
  Activity: Non-Toxic
[6]
  Activity: Toxic
[19]
  Activity: Toxic
[9]
  Activity: Toxic
[20]
  Activity: Non-Toxic
[21]
  Activity: Dose-dependent effect
[10]
  Activity: Non-Toxic
[22]
  Activity: Toxic
[23]
  Activity: Non-Toxic
[12]
  Activity: Toxic
[13]
  Activity: Toxic

## CC(=O)Nc1ccc(OC(=O)CCCCC2CCSS2)cc1 (stereo unspecified)
[3]
  Activity: 110.9 mmHg
[4]
  Activity: 99.4 mmHg
[17]
  Activity: Active
[18]
  Activity: Non-Toxic
[5]
  Systolic arterial pressure: 139.1 mmHg
[7]
  Diastolic arterial pressure: 113.8 mmHg
[8]
  Activity: 127.6 mmHg
[24]
  Activity: Dose-dependent effect
[25]
  Activity: Active
[21]
  Activity: Dose-dependent effect
[26]
  Activity: Active
[11]
  Activity: 115.3 mmHg
[27]
  Activity: Active

Reference: ChEMBL document CHEMBL4334422, “Toxicities and beneficial protection of H2S donors based on nonsteroidal anti-inflammatory drugs” (Medchemcomm, 2019)
